Most compounds without a hit are left out; they make up all but 3.5% or so of the library.
MrgX1 antagonist: antagonists of human MrgX1 receptor; 310,000 tested, 1.3% active; B-score at 10 µM; AID 588676; MRGX1-HEK293 calcium flux, Fluo-4, BAM8-22 antagonism; stronger effect = lower value;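 active = calcium-response B-score plate-corrected more than 3 library SD below zero, starting fluorescence within 5 deviations, no agonist response on first addition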;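 also: peak minus trough fluorescence over baseline after final BAM8-22 challenge near maximal dose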
Target sequence (Q96LB2 whole entry, looked up): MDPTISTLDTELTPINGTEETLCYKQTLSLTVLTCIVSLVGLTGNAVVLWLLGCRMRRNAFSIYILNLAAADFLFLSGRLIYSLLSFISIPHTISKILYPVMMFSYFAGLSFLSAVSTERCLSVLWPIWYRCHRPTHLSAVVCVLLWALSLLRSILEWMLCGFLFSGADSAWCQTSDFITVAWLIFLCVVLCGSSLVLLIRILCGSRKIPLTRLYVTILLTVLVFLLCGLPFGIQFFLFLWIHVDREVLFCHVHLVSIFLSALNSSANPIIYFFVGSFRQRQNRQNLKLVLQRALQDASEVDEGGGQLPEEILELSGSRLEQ
MrgX1 ag: activates human MrgX1 receptor signaling; Q96LB2; MrgX1-HEK293 cells, Fluo-4 calcium fluorescence, agonist mode; stronger effect = higher value; B-score at 10 µM; 310,000 tested, 0.44% active; AID 588627;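 active = calcium response B-score plate-corrected fluorescence ratio at least 3 library SD, with starting fluorescence B-score inside 5 SD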
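Assay system: MrgX1-expressing HEK293 cells / Amount: fifteen thousand cells per well / Doses: test compound in the initial addition of three / Timing: cells plated overnight, dye loaded 0.5 h 37 °C, 0.5 h room temperature / Technique: kinetic calcium dye fluorescence, Fluo-4 NW / Control set: positive and negative controls per plate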
MrgX1 PAM: allosterically activates human MrgX1 receptor signaling | Q96LB2 | 310,000 tested, 0.63% active | MrgX1-HEK293, Fluo-4 calcium flux, FDSS; stronger effect = higher value | B-score at 10 µM;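 active = plate-corrected calcium response at least 3 library SD above typical, normal starting fluorescence, not activating the receptor alone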;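 also: compound read alongside a low EC10 to EC30 dose of BAM8-22 agonist; peak minus trough fluorescence over baseline measured at the second addition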
RGS4 block: inhibitors of human RGS4; P49798; HEK293 M3R/RGS4 inducible, Fluo-4 calcium flux; stronger effect = higher value; triggered by carbachol at its EC20; B-score at 10 µM; 310,000 tested, 0.45% active;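 active = B-score, a plate-corrected calcium signal, over three deviations above library mean, with baseline fluorescence within five deviations of library mean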;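 also: RGS4 expression induced by doxycycline in cells with stable M3 receptor; B-score is computed from the integrated fluorescence ratio over baseline after carbachol; higher B-score means a larger calcium signal and so more RGS4 inhibition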
Target sequence (P49798 whole entry, looked up): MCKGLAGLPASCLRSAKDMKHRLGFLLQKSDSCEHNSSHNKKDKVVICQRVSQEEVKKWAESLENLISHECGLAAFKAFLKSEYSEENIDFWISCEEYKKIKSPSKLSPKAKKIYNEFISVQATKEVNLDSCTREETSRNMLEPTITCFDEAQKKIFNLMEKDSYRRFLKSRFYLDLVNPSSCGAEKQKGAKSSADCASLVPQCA
RGS4 act: potentiators or activators of RGS4; HEK293 M3R/inducible RGS4, carbachol calcium flux Fluo4; stronger effect = lower value; B-score at 10 µM; 310,000 tested, 0.92% active; AID 463111;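 active = B-score of the integrated calcium signal more than 4 SD below the library mean, with starting fluorescence not abnormally high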;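 also: negative B-score means reduced calcium response which marks RGS4 activation or potentiation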
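test system = M3R-expressing HEK293 line, RGS4 induced by doxycycline | probe or stimulus = carbachol at ECmax as muscarinic agonist stimulus | timing = dye loading 30 min 37 °C, buffer rest 30 min RT | signal = calcium dye Fluo4 fluorescence | evaluation = B score from integrated fluorescence ratio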
RGS4 block valid: validation of RGS4 inhibitors; shares compounds with RGS4 block; HEK293 M3R/RGS4, carbachol calcium Fluo-4 fluorescence; carbachol added at its EC20; 0 = buffer wells, 100 = carbachol control; calcium response, % at 10 µM; 1,700 tested, 65% active; AID 492999;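 active = duplicate-averaged calcium response above the buffer-only control mean plus 5 SD of those controls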;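 also: integrated fluorescence ratio F max minus min over baseline F0; higher response in RGS4-induced cells means RGS4 inhibition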
M3R Ca ctr: non-induced cell nonspecific activity of RGS4 inhibitors. AID 493000. HEK293 M3R non-induced, carbachol calcium Fluo-4; submaximal (EC20) carbachol stimulus; buffer wells 0%, carbachol control wells 100%. activity (percent), % at 10 µM. 1,900 tested, 20% active. shares compounds with RGS4 block; call rule not given here;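 also: RGS4 induction absent so cells express M3R without RGS4; higher means more calcium signal and flags a non-specific hit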
M3R basal Ca ctr: second RGS4 inhibitor counter-screen in uninduced cells lacking carbachol | shares compounds with RGS4 block | calcium response (agonist-mode artifact), % at 10 µM | 1,900 tested, 22% active | HEK293 M3R/RGS4 non-induced, Fluo-4 calcium, no carbachol; normalised: buffer wells 0%, carbachol wells 100% | AID 493001;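 active = duplicate-averaged calcium rise in uninduced cells above buffer wells' mean plus 5 SD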
* marks the source's active call; other numbers are inactive results.

Results for Cc1ccc(S(=O)(=O)N2CCC(C(=O)NC3CC(C)(C)NC(C)(C)C3)CC2)cc1C ?
MrgX1 antagonist: inactive; MrgX1 ag: inactive; MrgX1 PAM: inactive; RGS4 block: inactive; RGS4 act: inactive

How did O=C(NCc1cccnc1)/C(=C/c1ccccc1)NC(=O)c1ccccc1 do in these assays?
MrgX1 antagonist: inactive; MrgX1 ag: inactive; MrgX1 PAM: inactive; RGS4 block: 5.2*; RGS4 act: inactive; RGS4 block valid: inactive; M3R Ca ctr: inactive; M3R basal Ca ctr: inactive

What do the screens show for `CCN(CC(=O)Nc1ccccc1C(F)(F)F)C(=O)C1CC(=O)N(Cc2ccccc2)C1` (stereo not drawn)?
MrgX1 antagonist: inactive; MrgX1 ag: inactive; MrgX1 PAM: inactive; RGS4 block: inactive; RGS4 act: inactive

How did O=[N+]([O-])/C=C\c1ccc(N2CCOCC2)cc1 do in these assays?
MrgX1 antagonist: inactive; MrgX1 ag: 41*; MrgX1 PAM: inactive; RGS4 block: 35*; RGS4 act: inactive; RGS4 block valid: 88%*; M3R Ca ctr: 94%*; M3R basal Ca ctr: 35%*

What do the screens show for `N#Cc1c(NC(=O)CSc2ncn[nH]2)sc2c1CCCC2`?
MrgX1 antagonist: inactive; MrgX1 ag: inactive; MrgX1 PAM: inactive; RGS4 block: 5.1*; RGS4 act: inactive; RGS4 block valid: 8.5%*; M3R Ca ctr: inactive; M3R basal Ca ctr: inactive

How did Cc1nnc(N2C(=O)C(O)=C(C(=O)c3ccco3)C2c2ccc(F)cc2)s1 (stereo not drawn) do in these assays?
MrgX1 antagonist: inactive; MrgX1 ag: inactive; MrgX1 PAM: inactive; RGS4 block: inactive; RGS4 act: inactive

Results for O=c1[nH]c(=O)n(Cc2ccco2)c2c1C(C(F)(F)F)(C(F)(F)F)N=C(c1ccc(F)cc1)N2 ?
MrgX1 antagonist: inactive; MrgX1 ag: inactive; MrgX1 PAM: inactive; RGS4 block: inactive; RGS4 act: inactive; RGS4 block valid: inactive; M3R Ca ctr: inactive; M3R basal Ca ctr: inactive

How did O=C(c1ccc(Cl)c(Cl)c1)N1CCN(c2ccccn2)CC1 do in these assays?
MrgX1 antagonist: inactive; MrgX1 ag: inactive; MrgX1 PAM: inactive; RGS4 block: inactive; RGS4 act: inactive

How did Cc1ccc(S(=O)(=O)N2[C@@H](c3ccc(F)cc3)C(C(=O)O)=CC[C@H]2c2cccs2)cc1 do in these assays?
MrgX1 antagonist: inactive; MrgX1 ag: inactive; MrgX1 PAM: inactive

What do the screens show for `COc1ccc(Nc2nc(N)nc(CSc3nnc(C)s3)n2)cc1`?
MrgX1 antagonist: inactive; MrgX1 ag: inactive; MrgX1 PAM: inactive; RGS4 block: inactive; RGS4 act: inactive; RGS4 block valid: inactive; M3R Ca ctr: inactive; M3R basal Ca ctr: inactive

What do the screens show for `CC(C)CCNC(=O)CCn1nc(-c2ccc(Cl)cc2)ccc1=O`?
MrgX1 antagonist: inactive; MrgX1 ag: inactive; MrgX1 PAM: inactive; RGS4 block: inactive; RGS4 act: inactive

How did Oc1c(Cl)cc(Cl)c2c1NCCC2 do in these assays?
RGS4 block: 9.3*; RGS4 act: inactive; RGS4 block valid: 64%*; M3R Ca ctr: inactive; M3R basal Ca ctr: inactive

Screening results (PubChem BioAssay)
